Data from ChEMBL document CHEMBL1944507, “Structure-activity relationships for amide-, carbamate-, and urea-linked analogues of the tuberculosis drug (6S)-2-nitro-6-{[4-(trifluoromethoxy)benzyl]oxy}-6,7-dihydro-5H-imidazo[2,1-b][1,3]oxazine (PA-824)” (J Med Chem, 2012).
≈ marks a conversion by molar mass, not a printed value.

Assays:
[1] = Kinetic solubility of the compound in water at pH 7 by HPLC analysis; assay type: physicochemical; settings: read-out: Kinetic_solubility
[2] = Metabolic stability of the compound in human liver microsomes assessed as compound remaining after 1 hr; assay type: ADME, Microsome; settings: read-out: Stability
In short: (§1)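 Pooled human or CD-1 mouse liver microsomes incubated with compound for 1 h. Percentage of compound remaining calculated from analyte/internal standard peak area ratios.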

[3] = Metabolic stability of the compound in CD-1 mouse liver microsomes assessed as compound remaining after 1 hr; assay type: ADME, Microsome; settings: read-out: Stability; in short: as §1
[4] = system: Mycobacterium tuberculosis; assay: Antimicrobial activity against Mycobacterium tuberculosis infected in BALB/c mouse assessed as fold reduction in lung CFU at 100 mg/kg, po administered 11 days after post infection qd for 5 days per week for 3 weeks relative to PA-824; assay type: functional
In short: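 Groups of 7 M. tb-infected BALB/c mice dosed orally at 100 mg/kg daily, 5 days/week for 3 weeks, starting on day 11 postinfection. Readout is the average lung CFU reduction in treated mice divided by the average CFU reduction in mice given the reference nitroimidazooxazine.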

[5] = AUC (0 to infinity) in CD-1 mouse plasma at 40 mg/kg, po; assay type: ADME, organism-based; parameters: dose 40 mg/kg, route oral, time infinity
In short: (§2)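 CD-1 mice given a single oral dose of 40 mg/kg, suspended in 0.5% carboxymethylcellulose/0.08% Tween 80 in water. Plasma and lung samples quantified by LC-MS/MS. AUC extrapolated to infinity. Lung/plasma ratio is lung AUC divided by plasma AUC.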

[6] = Cmax in CD-1 mouse plasma at 40 mg/kg, po; assay type: ADME, organism-based; parameters: dose 40 mg/kg, route oral; in short: as §2
[7] = Half life in CD-1 mouse plasma at 40 mg/kg, po; assay type: ADME, organism-based; parameters: dose 40 mg/kg, route oral; in short: as §2
[8] = AUC (0 to infinity) in CD-1 mouse lung at 40 mg/kg, po; assay type: ADME, organism-based; parameters: dose 40 mg/kg, route oral, time infinity; in short: as §2
[9] = Cmax in CD-1 mouse lung at 40 mg/kg, po; assay type: ADME, organism-based; parameters: dose 40 mg/kg, route oral; in short: as §2
[10] = Ratio AUC (0 to infinity) in CD-1 mouse lung to AUC (0 to infinity) in CD-1 mouse plasma at 40 mg/kg, po; assay type: ADME, organism-based; parameters: dose 40 mg/kg, route oral; settings: read-out: Ratio AUC; in short: as §2
[11] = system: Mycobacterium tuberculosis; assay: Antimicrobial activity against Mycobacterium tuberculosis infected in BALB/c mouse assessed as fold reduction in lung CFU at 100 mg/kg, po administered 70 days after post infection qd for 5 days per week for 3 weeks relative to OPC-67683; assay type: functional
In short: (§3)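 Chronic infection model in M. tb-infected BALB/c mice: oral dosing at 100 mg/kg daily, 5 days/week for 3 weeks, beginning about 70 days postinfection. Result expressed as fold lung CFU reduction relative to the reference drug.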

[12] = Half life in CD-1 mouse lung at 40 mg/kg, po; assay type: ADME, organism-based; parameters: dose 40 mg/kg, route oral; in short: as §2
[13] = system: Mycobacterium tuberculosis; assay: Antimicrobial activity against Mycobacterium tuberculosis infected in BALB/c mouse assessed as fold reduction in lung CFU at 100 mg/kg, po administered 70 days after post infection qd for 5 days per week for 3 weeks; assay type: functional; in short: as §3
[14] = system: Mycobacterium tuberculosis; assay: Antimicrobial activity against Mycobacterium tuberculosis infected in chronic BALB/c mouse infection model assessed as fold reduction in lung CFU at 100 mg/kg, po dministered 50 days after post infection qd for 5 days per week for 3 weeks; assay type: functional
[15] = Octanol-water partition coefficient, log P of the compound by shake-flask method; assay type: physicochemical
In short: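 Octanol-water partition coefficient measured by the shake-flask method.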

[16] = Thermodynamic solubility of the compound at pH 1; assay type: physicochemical; settings: buffer, read-out: Therm_solubility
[17] = Thermodynamic solubility of the compound at pH 7.4; assay type: physicochemical; settings: buffer, read-out: Therm_solubility
[18] = Plasma protein binding in human at 10 uM; assay type: ADME, cell-free; settings: read-out: PPB (converted)
In short: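 Human plasma protein binding measured by equilibrium dialysis, with overnight incubation of compound at 10 μM containing 1% DMSO.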

Salmonella typhimurium [19] = assay: Induction of mutagenesis in Salmonella Typhimurium TA98 in absence of rat liver S9 fraction by Ames test; assay type: toxicity, organism-based; settings: salmonella enterica subsp. enterica serovar typhimurium
In short: (§4)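 MicroAmes reverse mutation screen in Salmonella TA98 and TA100, preincubated with and without rat liver S9, at 0.25-250 μg/well.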

Salmonella typhimurium [20] = assay: Induction of mutagenesis in Salmonella Typhimurium TA98 in presence of rat liver S9 fraction by Ames test; assay type: toxicity, organism-based; settings: salmonella enterica subsp. enterica serovar typhimurium; in short: as §4
Salmonella typhimurium [21] = assay: Induction of mutagenesis in Salmonella Typhimurium TA100 in absence of rat liver S9 fraction by Ames test; assay type: toxicity, organism-based; settings: salmonella enterica subsp. enterica serovar typhimurium; in short: as §4
Salmonella typhimurium [22] = assay: Induction of mutagenesis in Salmonella Typhimurium TA100 in presence of rat liver S9 fraction by Ames test; assay type: toxicity, organism-based; settings: salmonella enterica subsp. enterica serovar typhimurium; in short: as §4

Work on O=C(N[C@@H]1COc2nc([N+](=O)[O-])cn2C1)c1ccc(OC(F)(F)F)cc1 yielded a solubility kinetic [1] of 109 µg/mL (≈ 293 µM).
CN(C(=O)c1ccc(OC(F)(F)F)cc1)[C@@H]1COc2nc([N+](=O)[O-])cn2C1 showed a solubility kinetic [1] of 17 µg/mL (≈ 44 µM).
With O=[N+]([O-])c1cn2c(n1)OC[C@@H](NS(=O)(=O)c1ccc(OC(F)(F)F)cc1)C2 the solubility kinetic [1] was 6.1 µg/mL (≈ 14.9 µM).
For CN([C@@H]1COc2nc([N+](=O)[O-])cn2C1)S(=O)(=O)c1ccc(OC(F)(F)F)cc1, the solubility kinetic [1] was 15 µg/mL (≈ 35.5 µM).
For O=C(CN[C@@H]1COc2nc([N+](=O)[O-])cn2C1)c1ccc(OC(F)(F)F)cc1, the solubility kinetic [1] was 21 µg/mL (≈ 54.4 µM).
Work on O=C(Nc1ccc(OC(F)(F)F)cc1)N[C@@H]1COc2nc([N+](=O)[O-])cn2C1 yielded a solubility kinetic [1] of 93 µg/mL (≈ 240 µM).
Work on O=C(N[C@@H]1COc2nc([N+](=O)[O-])cn2C1)OCc1ccc(-c2ccc(OC(F)(F)F)cc2)cc1 yielded a solubility kinetic [1] of 0.67 µg/mL (≈ 1.4 µM).
Work on O=C(Nc1cccc(-c2ccc(OC(F)(F)F)cc2)c1)N[C@@H]1COc2nc([N+](=O)[O-])cn2C1 yielded a solubility kinetic [1] of 3 µg/mL (≈ 6.47 µM), a remaining at 1 h [2] of 86% and a remaining at 1 h [3] of 88%. The “fold change (FC)” value [4] was less than 0.01.
O=C(Nc1ccc(-c2ccc(OC(F)(F)F)cc2)cc1)N[C@@H]1COc2nc([N+](=O)[O-])cn2C1 gave a solubility kinetic [1] of 0.17 µg/mL (≈ 0.367 µM), a remaining at 1 h [2] of 91% and a remaining at 1 h [3] of 90%. The AUC(0-inf) [5] was 6610 ng·h/mL, the Cmax [6] was 480 ng/mL and the half-life [7] was 6.3 h. For the same molecule, the AUC(0-inf) [8] was greater than 60000 ng·h/mL, the Cmax [9] was 4700 ng/mL and the Kp [10] was greater than 9. The “fold change (FC)” value [4] was 1.
For O=C(NCc1ccc(-c2ccc(OC(F)(F)F)cc2)cc1)N[C@@H]1COc2nc([N+](=O)[O-])cn2C1, the solubility kinetic [1] was 0.94 µg/mL (≈ 1.97 µM).
For O=C(Nc1cccc(-c2ccc(OC(F)(F)F)cc2)c1)O[C@@H]1COc2nc([N+](=O)[O-])cn2C1, the solubility kinetic [1] was 0.07 µg/mL (≈ 0.151 µM), the remaining at 1 h [2] was 88% and the remaining at 1 h [3] was 93%. The “fold change (FC)” value [4] was 3.4.
For O=C(Nc1cccc(-c2ccc(C(F)(F)F)nc2)c1)O[C@@H]1COc2nc([N+](=O)[O-])cn2C1, the solubility kinetic [1] was 5.8 µg/mL (≈ 12.9 µM), the remaining at 1 h [2] was 89% and the remaining at 1 h [3] was 80%. The “fold change (FC)” value [4] was 0.02.
Molecule O=C(Nc1ccc(-c2ccc(OC(F)(F)F)cc2)cc1)O[C@@H]1COc2nc([N+](=O)[O-])cn2C1 has a remaining at 1 h [2] of 100%, a remaining at 1 h [3] of 98% and an AUC(0-inf) [5] of 44900 ng·h/mL. The Cmax [6] was 520 ng/mL, the half-life [7] was 62.3 h and the AUC(0-inf) [8] was greater than 136000 ng·h/mL. The Cmax [9] was 6900 ng/mL, the Kp [10] was greater than 3 and the “fold change (FC)” value [4] was 5. The “fold change (FC)” value [11] was 0.35.
Molecule O=C(NCc1ccc(-c2ccc(OC(F)(F)F)cc2)cc1)O[C@@H]1COc2nc([N+](=O)[O-])cn2C1 has a solubility kinetic [1] of 0.34 µg/mL (≈ 0.711 µM).
O=C(O[C@@H]1COc2nc([N+](=O)[O-])cn2C1)N1CC[C@H](Oc2ccc(OC(F)(F)F)cc2)C1 gave a solubility kinetic [1] of 21 µg/mL (≈ 45.8 µM).
O=C(O[C@@H]1COc2nc([N+](=O)[O-])cn2C1)N1CCC(Oc2ccc(C(F)(F)F)nc2)CC1 showed a solubility kinetic [1] of 94 µg/mL (≈ 206 µM).
Work on CN(Cc1ccc(OC(F)(F)F)cc1)C1CCN(C(=O)O[C@@H]2COc3nc([N+](=O)[O-])cn3C2)CC1 yielded a solubility kinetic [1] of 11 µg/mL (≈ 22 µM).
Work on O=C(COc1ccc(-c2ccc(OC(F)(F)F)cc2)cc1)N[C@@H]1COc2nc([N+](=O)[O-])cn2C1 yielded a solubility kinetic [1] of 0.96 µg/mL (≈ 2.01 µM).
For O=C(Cc1ccc(-c2ccc(OC(F)(F)F)cc2)cc1)N[C@@H]1COc2nc([N+](=O)[O-])cn2C1, the solubility kinetic [1] was 1.8 µg/mL (≈ 3.89 µM).
O=C(CO[C@@H]1COc2nc([N+](=O)[O-])cn2C1)Nc1ccc(OC(F)(F)F)cc1 gave a solubility kinetic [1] of 68 µg/mL (≈ 169 µM), a remaining at 1 h [2] of 100% and a remaining at 1 h [3] of 85%. For the same molecule, the “fold change (FC)” value [4] was 0.33.
With CN(C(=O)N(C)[C@@H]1COc2nc([N+](=O)[O-])cn2C1)c1ccc(OC(F)(F)F)cc1 the solubility kinetic [1] was 38 µg/mL (≈ 91.5 µM).
For O=[N+]([O-])c1cn2c(n1)OC[C@@H](NC(=S)Nc1ccc(OC(F)(F)F)cc1)C2, the solubility kinetic [1] was 12 µg/mL (≈ 29.8 µM).
In the case of O=C(NCc1ccc(OC(F)(F)F)cc1)N[C@@H]1COc2nc([N+](=O)[O-])cn2C1, the solubility kinetic [1] is reported as 32 µg/mL (≈ 79.7 µM).
O=C(Nc1ccc(OC(F)(F)F)cc1)O[C@@H]1COc2nc([N+](=O)[O-])cn2C1 showed a solubility kinetic [1] of 5.4 µg/mL (≈ 13.9 µM), a remaining at 1 h [2] of 88% and a remaining at 1 h [3] of 89%. For the same molecule, the AUC(0-inf) [5] was 28500 ng·h/mL, the Cmax [6] was 1400 ng/mL and the half-life [7] was 9.8 h. For the same molecule, the AUC(0-inf) [8] was 43300 ng·h/mL, the Cmax [9] was 3800 ng/mL and the half-life [12] was 4.1 h. The Kp [10] was 1.5, the “fold change (FC)” value [4] was 0.39 and the “fold change (FC)” value [11] was 0.02.
CN(C(=O)O[C@@H]1COc2nc([N+](=O)[O-])cn2C1)c1ccc(OC(F)(F)F)cc1 showed a solubility kinetic [1] of 18 µg/mL (≈ 44.7 µM), a remaining at 1 h [2] of 37% and a remaining at 1 h [3] of 1%. The “fold change (FC)” value [4] was 5.3.
Work on O=C(NCc1ccc(OC(F)(F)F)cc1)O[C@@H]1COc2nc([N+](=O)[O-])cn2C1 yielded a solubility kinetic [1] of 10 µg/mL (≈ 24.9 µM).
In the case of C[C@]1(COc2ccc(N3CCC(Oc4ccc(OC(F)(F)F)cc4)CC3)cc2)Cn2cc([N+](=O)[O-])nc2O1, the “fold change (FC)” value [13] is reported as 3 and the “fold change (FC)” value [14] is reported as 3.
Work on O=C(COc1ccc(OC(F)(F)F)cc1)N[C@@H]1COc2nc([N+](=O)[O-])cn2C1 yielded a solubility kinetic [1] of 43 µg/mL (≈ 107 µM).
O=[N+]([O-])c1cn2c(n1)OC[C@@H](NCc1ccc(OC(F)(F)F)cc1)C2 showed a solubility kinetic [1] of 131 µg/mL (≈ 366 µM).
For O=[N+]([O-])c1cn2c(n1)OC[C@@H](OCc1ccc(OC(F)(F)F)cc1)C2 [PRETOMANID], the “fold change (FC)” value [13] was 2, the logP [15] was 2.52 and the solubility thermodynamic [16] was 30 µM (≈ 10.8 µg/mL). The solubility thermodynamic [17] was 30 µM (≈ 10.8 µg/mL), the fraction unbound at 10 µM [18] was 0.06 and the Activity (Salmonella typhimurium [19]) was “Non-toxic”. For the same molecule, the Activity (Salmonella typhimurium [20]) was “Non-toxic”, the Activity (Salmonella typhimurium [21]) was “Non-toxic” and the Activity (Salmonella typhimurium [22]) was “Non-toxic”.
